Compound activity (PubChem)
MrgX1 PAM: allosterically activates human MrgX1 receptor signaling; B-score at 10 µM; AID 588675; MrgX1-HEK293, Fluo-4 calcium flux, FDSS; hits give high values; Q96LB2; 310,000 tested, 0.63% active;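 active = plate-corrected calcium response at least 3 library SD above typical, normal starting fluorescence, not activating the receptor alone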;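 note: compound read alongside a low EC10 to EC30 dose of BAM8-22 agonist; peak minus trough fluorescence over baseline measured at the second addition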
Target sequence (Q96LB2 whole entry, looked up): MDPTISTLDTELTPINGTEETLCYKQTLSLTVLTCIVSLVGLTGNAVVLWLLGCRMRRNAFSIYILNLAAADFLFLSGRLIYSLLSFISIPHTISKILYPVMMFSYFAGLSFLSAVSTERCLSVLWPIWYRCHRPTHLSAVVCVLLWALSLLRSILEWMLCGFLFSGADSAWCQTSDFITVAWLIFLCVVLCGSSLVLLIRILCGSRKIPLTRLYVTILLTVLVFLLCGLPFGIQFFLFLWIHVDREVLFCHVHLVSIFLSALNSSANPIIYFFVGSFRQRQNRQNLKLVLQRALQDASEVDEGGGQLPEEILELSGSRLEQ
RGS4 pot: RGS4 potentiation or activation; HEK293 M3R/inducible RGS4, carbachol calcium flux Fluo4; hits give low values; AID 463111; B-score at 10 µM; 310,000 tested, 0.92% active;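 active = B-score of the integrated calcium signal more than 4 SD below the library mean, with starting fluorescence not abnormally high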;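 note: negative B-score means reduced calcium response which marks RGS4 activation or potentiation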
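Material: Inducible-RGS4 HEK293 cells carrying M3 receptor; also added: carbachol at ECmax as muscarinic agonist stimulus; incubation: compound preincubation 20 min at room temperature before agonist; signal: Fluo4-AM (2 µM) calcium-flux fluorescence, kinetic read; measure: integrated calcium ratio converted to B score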
RGS4 inh: human RGS4 inhibition | P49798 | HEK293 M3R/RGS4 inducible, Fluo-4 calcium flux; hits give high values; triggered by carbachol at its EC20 | B-score at 10 µM | 310,000 tested, 0.45% active | AID 463165;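 active = B-score, a plate-corrected calcium signal, over three deviations above library mean, with baseline fluorescence within five deviations of library mean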;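 note: RGS4 expression induced by doxycycline in cells with stable M3 receptor; B-score is computed from the integrated fluorescence ratio over baseline after carbachol; higher B-score means a larger calcium signal and so more RGS4 inhibition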
Target sequence (P49798 whole entry, looked up): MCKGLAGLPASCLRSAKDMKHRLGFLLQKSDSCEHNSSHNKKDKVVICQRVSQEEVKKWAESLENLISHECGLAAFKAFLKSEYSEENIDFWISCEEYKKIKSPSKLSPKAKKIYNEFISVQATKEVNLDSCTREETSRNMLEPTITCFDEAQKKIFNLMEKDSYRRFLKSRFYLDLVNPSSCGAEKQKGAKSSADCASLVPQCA
MrgX1 ag: agonists of human MrgX1 receptor; 310,000 tested, 0.44% active; B-score at 10 µM; AID 588627; Q96LB2; MrgX1-HEK293 cells, Fluo-4 calcium fluorescence, agonist mode; hits give high values;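 active = calcium response B-score plate-corrected fluorescence ratio at least 3 library SD, with starting fluorescence B-score inside 5 SD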
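times = overnight plating, then 30 min 37 °C plus 30 min room-temperature dye loading | assay system = stable human MrgX1 HEK293 cell line | input = fifteen thousand cells per well | signal = kinetic calcium dye fluorescence, Fluo-4 NW | dosing = compound delivered in addition one of three | read-out = B-scored fluorescence response ratio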
MrgX1 antag: antagonists of human MrgX1 receptor | 310,000 tested, 1.3% active | MRGX1-HEK293 calcium flux, Fluo-4, BAM8-22 antagonism; hits give low values | B-score at 10 µM | Q96LB2;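 active = calcium-response B-score plate-corrected more than 3 library SD below zero, starting fluorescence within 5 deviations, no agonist response on first addition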;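 note: peak minus trough fluorescence over baseline after final BAM8-22 challenge near maximal dose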
A number is an active result; 0 = inactive; - = no result given. Hits are enriched below; roughly 3.5% of the tested compounds scored in any of these assays.

SMILES	MrgX1 PAM	RGS4 pot	RGS4 inh	MrgX1 ag	MrgX1 antag
NC(=O)c1cc(NC(=O)CCNS(=O)(=O)c2cccc(C(F)(F)F)c2)cc(C(N)=O)c1	0	0	0	0	0
O=C(O)/C=C/C(=O)c1ccc2c(c1)CCc1ccccc1-2	0	0	0	0	-5.2
N=C1SC(c2ccccc2)C(=O)N1c1ncc(Cc2ccccc2)s1 (stereo not drawn)	0	0	0	0	0
COc1ccc(Nc2nc(-c3cccs3)nc3ccccc23)cc1S(=O)(=O)N1CCOCC1	0	-7.33	0	0	0
CCOC(=O)C1CCCN(C(=O)c2ccc(C)c([N+](=O)[O-])c2)C1 (stereo not drawn)	0	-8.59	0	0	0
O=C(NC(=S)NNC(=O)c1cccs1)c1ccco1	0	0	0	28	0
COc1ccc(C(CCNCc2ccc(OC(C)C)cc2)C(C)C)cc1 (stereo not drawn)	0	0	0	0	-5.4
CN(C)CCC(Oc1ccccc1OCc1ccccc1)c1ccccc1 (stereo not drawn)	0	0	0	0	0
C#CCOc1c(Br)cc(/C=N/O)cc1OCC	7.91	0	0	0	0
O=C(O)c1ccccc1C(=O)c1ccc(Sc2ccc(Cl)cc2)c([N+](=O)[O-])c1	0	0	0	38	0
CCN(CC)C(=O)CSc1nnc(CSc2ncccn2)n1C	0	0	0	0	0
Cc1cc(C(=O)N2CCN(C(c3ccccc3)c3ccccc3)CC2)no1	0	0	0	0	0
CC1CCCCN1CCNC(=O)c1ccc2c(c1)N(Cc1ccccc1F)C(=O)c1ccccc1S2=O (stereo not drawn)	0	-7.4	0	0	0
Cc1ccc(N=C(NOCc2ccc(Cl)cc2Cl)c2nonc2N)c(C)c1	0	-7.6	0	0	0
NNC(=O)/C(=C/c1cccs1)NC(=O)c1ccccc1Cl	0	0	0	0	0
COC(=O)CSc1nc2ccccn2c(=O)c1C=O	0	0	0	0	0
O=C(/C=C/c1cc(Br)ccc1O)c1ccco1	0	0	0	39	0
CC(Oc1ccc(Cl)cc1)C(=O)NNC(=S)NC(=O)c1ccco1 (stereo not drawn)	0	0	0	90	0
CN(CC(=O)Nc1cccc(F)c1)C(=O)CCCN1C(=O)c2cccc3cccc(c23)C1=O	0	0	0	0	0
COc1cc(OC)cc(C(=O)NC2CC3CCC(C2)N3Cc2ccco2)c1 (stereo not drawn)	-	0	0	-	-
CCCCN1C(=O)c2cccc3cc(O)cc(c23)C1=O	0	0	0	0	0
CCOc1ccc(C(=O)NCC(=O)N2CCc3ccccc3C2)cc1OCC	0	0	0	0	0
CC1C(=NO)C(C)C(c2ccccc2)NC1c1ccccc1 (stereo not drawn)	0	0	0	0	0
Cc1ccccc1OCC(=O)NCC(c1cccs1)N1CCOCC1 (stereo not drawn)	0	0	0	0	0
CCOC(=O)[C@@H]1[C@H]2COc3ccc(Br)cc3[C@@H]2N2C(=O)N(c3cccc(F)c3)C(=O)[C@@]12C	0	0	0	0	0
SMILES	MrgX1 PAM	RGS4 pot	RGS4 inh	MrgX1 ag	MrgX1 antag
CS(=O)(=O)Cc1ccc(C(=O)N2CCCC2c2cccs2)cc1 (stereo not drawn)	0	0	0	0	0
COCCNC(=O)Cn1cc(/C=N/NC(=O)c2ccc(Oc3ccc(O)cc3)cc2)c2ccccc21	0	0	0	0	0
Cc1ccc(C2(CC(=O)O)CCOC(C)(C)C2)cc1 (stereo not drawn)	0	0	0	0	0
O=[N+]([O-])c1ccc(/C=C/C2=NN(c3ccccc3)C(c3ccco3)C2)cc1 (stereo not drawn)	9.68	-	-	0	0
O=C(Nc1cccc(C(=O)O)c1)/C(=C\c1ccc2c(c1)OCO2)NC(=O)c1ccc(Br)cc1	0	0	0	0	0
CS(=O)(=O)c1nsc2nc(=O)c(/C=C3\C=Nc4ccccc43)c(N)n12	0	0	0	0	0
CCSc1cc(N2CCCC2)nc(-c2ccccc2)n1	0	0	0	0	0
COc1ccc(-c2ccc(=O)n(Cc3cccc(Cl)c3)n2)cc1	7.85	0	0	0	0
Cc1cc(C)nc(/N=C(\N)Nc2ccc(S(N)(=O)=O)cc2)n1	0	0	0	0	0
O=c1c(/C=N/OCc2ccc(Cl)cc2Cl)c[nH]n1-c1cccc(Cl)n1	0	0	0	45	0
Cc1cc(C)[n+](-c2ccc(C(C)C)cc2)c2[nH]c(=O)[nH]c(=O)c12	0	-9	0	0	0
O=C(NNS(=O)(=O)c1ccc(F)cc1)C1CCN(Cc2cccc(F)c2)CC1	0	-7.3	0	0	0
O=S(=O)(NC1Cc2ccccc2C1)c1ccccc1	0	0	0	0	0
C#CCSc1nnc(-c2ccc(O)cc2)o1	0	0	0	0	-7.6
CC(C)=CCc1c(O)cc2oc3c(CC=C(C)C)c(O)c(O)c(CC=C(C)C)c3c(=O)c2c1O	0	0	0	0	-5.6
O=C1CSC(c2ccccn2)N1c1ccc(F)cc1F (stereo not drawn)	0	0	0	0	0
Cc1cc(-c2nnc3n2N=C(c2ccc(F)cc2)CS3)n[nH]1	0	0	0	0	0
Cc1ccccc1OC(C)C(=O)NCCCN1CCOCC1 (stereo not drawn)	0	0	0	0	0
COc1ccc(C(=O)NNC(=S)NC(=O)c2ccc(Cl)cc2)cc1	0	-8	0	122	0
S=C(Nc1ccc(Br)cc1)NC1CCCCC1	0	0	0	0	0
CCOP(=O)(OCC)c1nc(-c2ccc(Br)cc2)oc1N1CCCCC1	0	0	0	0	0
Cc1ccc(CSc2nc3ccccc3cc2C=O)cc1	0	-8.3	0	0	0
COc1cc2[nH]c(=O)n(CCCCCC(=O)N3CC=C(c4ccccc4)CC3)c(=O)c2cc1OC	0	-8.8	0	0	0
